Source: PubChem BioAssay
A selection: hits, their analogues and other compounds. The true share with any hit is near 4.3%.
FLuc stim CS = affects firefly luciferase, flagging false hits in luciferase stimulation screens. activation factor at 10 µM. 200,000 tested, under 10 active. ATPlite luciferase biochemical, luminescence, 10 min; 0 = ATP-free wells, 1 = DMSO control;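 active = luciferase activation factor, scaled between plate controls, of at least 2 with compound at 10 µM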
Target sequence (P08659 whole entry, looked up): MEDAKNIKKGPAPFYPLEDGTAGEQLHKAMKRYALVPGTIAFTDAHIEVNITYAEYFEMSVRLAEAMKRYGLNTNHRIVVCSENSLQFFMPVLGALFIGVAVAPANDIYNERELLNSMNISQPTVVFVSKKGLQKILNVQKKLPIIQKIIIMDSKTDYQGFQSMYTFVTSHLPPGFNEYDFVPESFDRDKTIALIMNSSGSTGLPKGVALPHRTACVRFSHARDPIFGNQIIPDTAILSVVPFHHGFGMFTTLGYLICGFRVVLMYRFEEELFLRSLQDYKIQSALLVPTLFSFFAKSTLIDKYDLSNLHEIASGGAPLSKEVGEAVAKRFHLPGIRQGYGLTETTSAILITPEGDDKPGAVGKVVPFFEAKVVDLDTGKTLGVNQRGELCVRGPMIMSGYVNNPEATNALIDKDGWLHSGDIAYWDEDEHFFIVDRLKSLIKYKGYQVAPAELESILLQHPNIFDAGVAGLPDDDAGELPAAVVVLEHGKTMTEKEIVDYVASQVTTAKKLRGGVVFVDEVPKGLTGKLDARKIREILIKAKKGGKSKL
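assay system = Luciferase/luciferin detection reagent, cell-free biochemical luciferase assay | also added = ATP substrate | times = 10 min post-reagent at room temperature | measured by = luminescence from luciferase reaction | measure = luciferase activation, seen as luminescence increase over controls | benchmarks = low control with PBS replacing ATP, high control enzyme plus ATP without compound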
STAT1 act = STAT1 signaling activation. NIH 3T3 STAT1-luciferase reporter, IFN-gamma, luminescence; 100% = IFN-gamma alone, no compound. activation (% of control), % at 5.5 µM. 200,000 compounds, 2.6% hits;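 active = activation above the screen-wide mean activation plus 3 SD, cut at about 130% in these data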
NF-kB neuron act = compounds increasing NF-kB expression in human neuronal cells. NF-kB reporter expression; stronger effect = higher value. fold change at 12.5 µM. 190,000 compounds, 1.6% hits; in the data active = fold change above about 3.3
FLuc inhib CS = inhibits firefly luciferase, flagging false hits in luciferase inhibition screens; 200,000 compounds, 1.5% hits; ATPLite firefly luciferase biochemical luminescence, 10 min; P08659; inhibition, % at 10 µM;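 active = inhibition above about 50% when tested at 10 µM, limit read from the data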
APP 5'UTR act = activates APP 5'UTR luciferase reporter. SH-SY5Y APP 5'UTR luciferase reporter, luminescence; zero percent = DMSO vehicle wells. activation, % at 2 µM. AID 1276. 190,000 compounds, 1% hits;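 active = activation above a set limit, based on mean plus 3 SD of controls, cut at about 140% in these data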
SDO1 yeast rescue = restores growth of sdo1-depleted yeast; 140,000 compounds, 0.21% hits; S. cerevisiae sdo1-depleted JHY4D growth rescue, OD600 30 h; stronger effect = higher value; pdr5 snq2 efflux-pump mutant strain; z-score at 10 µM;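 active = z-score above 3 at both the 24 hr and the 30 hr optical density reads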
Large screens that a line does not name were inactive.

CN(C)/C=C/C(=O)c1cnc(-c2ccccn2)s1	STAT1 act 129 (no result: SDO1 yeast rescue)
CC(=O)c1cccc(Nc2nc(=O)c3cccnc3s2)c1	NF-kB neuron act 3.4
COc1ccc(Cl)cc1-c1nc(N)nc(N(C)C)n1	none
O=C1N/C(=C/c2ccc(N3CCOCC3)o2)C(=O)N1c1cccc(Cl)c1	STAT1 act 129.5 (no result: SDO1 yeast rescue)
C=C(C)CSc1nc2ncccc2[nH]1	none
CC(C)NC(=O)COC(=O)CNC(=O)c1cc(Cl)cc([N+](=O)[O-])c1	none
Cc1ccc(N(CC(=O)Nc2ccc(-c3nc4ccc(C)cc4s3)cc2)S(C)(=O)=O)cc1	STAT1 act 140
CCOC(=O)C(C)N1C(=O)S/C(=C/c2cc(C)n(-c3ccccn3)c2C)C1=O (stereo unspecified)	APP 5'UTR act 140
COc1cccc(-n2nc(-c3ccnn3-c3ccc(C)cc3)c(=O)n(C)c2=O)c1	none
Cn1c(N=NC(=O)c2ccccc2)c(O)c2ccccc21	STAT1 act 143, FLuc inhib CS 86
COc1ccc(/C(N)=N/OC(=O)CSc2ccccc2)cc1OC	STAT1 act 145.4
CCN(CC)c1ccc(/C=N/N2CCOCC2)cc1	STAT1 act 139, FLuc inhib CS 52
O=c1c2cccc3c2c(nn1CN1CCOCC1)-c1ccccc1-3	none
O=c1c2ccccc2nc2c3ccccc3c(Cl)nn12	none (no result: SDO1 yeast rescue)
Cc1ccc(NC(=S)c2ccccc2)cc1	STAT1 act 139
COc1ccc(-c2cc(CS(=O)(=O)c3ccccc3)on2)cc1	STAT1 act 142 (no result: SDO1 yeast rescue)
Cc1cc(C(=O)NCC(C)C)c2ccccc2n1	FLuc inhib CS 60.1
CCOc1ccc(-c2nc(-c3ccccc3)no2)cc1OCC	none (no result: APP 5'UTR act)
CCOc1ccc(C2CC(c3cccc(OC)c3)Nc3ncnn32)cc1 (stereo unspecified)	none (no result: STAT1 act)
Cc1ccc(CSc2nc3ncccc3[nH]2)cc1	FLuc inhib CS 82.9
NNc1nc2c(-c3ccc(F)cc3)nnn2c2ccccc12	STAT1 act 141 (no result: SDO1 yeast rescue)
Cc1cc(NC(=O)NC2CC(=O)N(c3ccc4c(c3)OCCO4)C2)no1 (stereo unspecified)	none (no result: SDO1 yeast rescue)
Cc1ccccc1OCCN1C(=O)C(=O)c2cccc(C)c21	none (no result: APP 5'UTR act)
Cc1ccccc1Nc1nc2ccccc2s1	STAT1 act 142.7, NF-kB neuron act 5.56
Nc1ccc2nc(N3CCOCC3)sc2c1	none (no result: SDO1 yeast rescue)
CC(=O)c1ccc(Nc2ccc(-c3ccccc3C)nn2)cc1	STAT1 act 144 (no result: SDO1 yeast rescue)
CCCS(=O)(=O)c1c(S(=O)(=O)CCC)c2cnccn2c1C(=O)c1ccc(Cl)cc1	SDO1 yeast rescue 15
Brc1ccc(-c2csc(NC3=NCCCCC3)n2)cc1	STAT1 act 134
COC(=O)c1sccc1NC(=O)Cc1ccc(Br)cc1	none
CC(C)CN(C(=O)COC(=O)c1c(Cl)ccc(Cl)c1Cl)C1CCS(=O)(=O)C1 (stereo unspecified)	none (no result: SDO1 yeast rescue)
Cc1ccc(-c2nc(-c3ccccc3)no2)c(Cl)c1	FLuc inhib CS 95, APP 5'UTR act 166
COc1ccc(NC(=O)Nc2ccc3nccnc3c2)cc1	STAT1 act 130, FLuc inhib CS 57
NNC(=O)CSc1cccc2cccnc12	none
Nc1nc(-c2ccccc2)cn1N	none
CC(=O)Oc1oc(-c2ccccc2)nc1C=Nc1ccccc1	none
Cc1ccc(O)c(NC(=O)CCCC(=O)O)c1	none
CCOC(=O)c1c(NC(=S)Nc2ccc(F)cc2)sc2c1CCC2	none
O=C(CS(=O)CC(=O)N(CC(=O)NC1CCCC1)C1CCCC1)Nc1ccc(F)cc1 (stereo unspecified)	none
c1ccc(COc2ccc(OCCCN3CCCC3)cc2)cc1	FLuc inhib CS 58.5
CCN1CCN(c2ccc(NC(=O)c3ccccc3F)cc2Cl)CC1	STAT1 act 132 (no result: SDO1 yeast rescue)
COc1ccc(C(=O)NNC(=O)c2ccccn2)cc1	FLuc inhib CS 97
CC(C)Cc1ccc(/C=C/C(=O)N2CCCCC2)cc1	STAT1 act 139, NF-kB neuron act 4.2 (no result: SDO1 yeast rescue)
CCOC(=O)c1sc(=NC(=O)c2ccc(S(=O)(=O)N(C)c3ccccc3)cc2)n(C)c1C	none (no result: SDO1 yeast rescue)
O=c1nc(Nc2ccc(OCc3ccccc3)cc2)sc2ncccc12	none (no result: SDO1 yeast rescue)
Cc1ccc2nc3ccc(N4CCN(C)CC4)nn3c(=O)c2c1	STAT1 act 136.6
Cc1ccc(C2=NN(C(=S)Nc3ccccc3)C(c3ccco3)C2)cc1 (stereo unspecified)	STAT1 act 134.3
CCOc1ccc2nc(NCCCNS(=O)(=O)c3ccccc3)c(C#N)cc2c1	none
CCCCCC(=O)N/N=C(\C)c1ccc(N2CCCCC2)cc1	none
C=CCn1c(SCC(=O)c2[nH]c(C)c(C(=O)OC)c2C)nc2scc(-c3ccc(OC)c(OC)c3)c2c1=O	none
C=CCn1c(SCC(=O)Nc2ncc(Cc3ccc(Br)cc3)s2)nnc1-c1ccncc1	none
CN1C2C=C3C(C#N)=C(N)C(C#N)(C#N)[C@@H](c4cccs4)C3C1CC2 (stereo partly specified)	NF-kB neuron act 4.4
CC1(C)CC2CC(C)(CN2C(=S)Nc2ccccc2F)C1 (stereo unspecified)	none (no result: SDO1 yeast rescue)
COc1ccc(C2NCCc3c2[nH]c2ccccc32)cc1CSc1nc2ccccc2s1 (stereo unspecified)	none
O=C(NCCc1ccccc1)c1cc(-c2ccco2)on1	STAT1 act 131.9, NF-kB neuron act 5.78
NC(=O)c1c(NC(=O)c2ccccc2)sc2c1CCc1ccccc1-2	STAT1 act 139.5, NF-kB neuron act 4.09
COc1ccc2c(CSc3nc4nc(C)cc(C)n4n3)cc(=O)oc2c1	NF-kB neuron act 4.2
Cc1cccc(NC(=O)c2ccc(COc3ccc(Cl)cc3Cl)o2)n1	none
CN(CCO)c1c2c(nc3cc(-c4cccc(F)c4)nn13)CCCC2	STAT1 act 141.5, APP 5'UTR act 153.3
CC(=O)c1cnc(-c2cccc(Cl)c2)s1	none (no result: SDO1 yeast rescue)
COc1cc(OC)cc(C(=O)NNC(=O)c2ccccn2)c1	none
CC(C)c1onc(C(=O)N2CCN(Cc3ccccc3)CC2)c1[N+](=O)[O-]	none
CCC(=O)Nc1ccc(C(=O)OCc2ccccc2Cl)cc1	STAT1 act 137
O=C(COC(=O)c1cccc(F)c1)Nc1cccnc1Cl	none (no result: SDO1 yeast rescue)
C=CCn1c(=NC(=O)c2cc(-c3cccs3)nc3ccccc23)sc2cc(S(N)(=O)=O)ccc21	none
Cc1noc(C)c1CCC(=O)N1CCCC(CCC(=O)NCc2ccc(F)c(F)c2)C1 (stereo unspecified)	none (no result: SDO1 yeast rescue)
COc1ccccc1NS(=O)(=O)c1cccc(NC(=O)Cc2cccs2)c1	none
O=Cc1c(Sc2ccccc2)nc2ccccn2c1=O	NF-kB neuron act 4.2
CC1(C(=O)Oc2ccccc2)Cc2ccccc2C(=O)O1 (stereo unspecified)	none (no result: SDO1 yeast rescue)
O=C(COC(=O)c1ccccc1C(=O)c1ccc(Cl)cc1)NCC1CCCO1 (stereo unspecified)	none (no result: SDO1 yeast rescue)
Cn1c(=O)[nH]c(=O)c2c1nc(N1CCOCC1)n2CCc1ccccc1	none (no result: SDO1 yeast rescue)
